Reference: ChEMBL document CHEMBL3232764, “Influence of the adamantyl moiety on the activity of biphenylacrylohydroxamic acid-based HDAC inhibitors” (Eur J Med Chem, 2014)
Calls of active or inactive are those of the source. No cut-off for these calls is given here.

Experiments:
[1] = cells; assay type: functional, cell-based; settings: Homo sapiens, NCI-H460, 72 h
[2] = tested on: HCT-116; assay: Antiproliferative activity against human HCT116 cells assessed as growth inhibition after 72 hrs; assay type: functional, cell-based; settings: HCT-116, 72 h
In short: (§1)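 Log-phase cells seeded in duplicate in 6-well plates; drug added 24 h after seeding. Cells harvested 72 h after drug exposure and counted with a cell counter. IC50 = drug concentration giving 50% reduction in cell number versus untreated control.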

[3] = tested on: IGROV-1; assay: Antiproliferative activity against human IGROV1 cells assessed as growth inhibition after 72 hrs; assay type: functional, cell-based; settings: IGROV-1, 72 h
In short: as §1

[4] = Antiproliferative activity against p53 defective cis-platinum-resistant human IGROV1/Pt1 cells assessed as growth inhibition after 72 hrs; assay type: functional, cell-based; settings: IGROV-1/Pt1, 72 h
In short: as §1

[5] = target: T1, Protein deacetylase HDAC6 (Homo sapiens, UniProt Q9UBN7); assay: Inhibition of human HDAC6 using fluorogenic tetrapeptide RHKKAc as substrate
T1 sequence (Q9UBN7 whole entry): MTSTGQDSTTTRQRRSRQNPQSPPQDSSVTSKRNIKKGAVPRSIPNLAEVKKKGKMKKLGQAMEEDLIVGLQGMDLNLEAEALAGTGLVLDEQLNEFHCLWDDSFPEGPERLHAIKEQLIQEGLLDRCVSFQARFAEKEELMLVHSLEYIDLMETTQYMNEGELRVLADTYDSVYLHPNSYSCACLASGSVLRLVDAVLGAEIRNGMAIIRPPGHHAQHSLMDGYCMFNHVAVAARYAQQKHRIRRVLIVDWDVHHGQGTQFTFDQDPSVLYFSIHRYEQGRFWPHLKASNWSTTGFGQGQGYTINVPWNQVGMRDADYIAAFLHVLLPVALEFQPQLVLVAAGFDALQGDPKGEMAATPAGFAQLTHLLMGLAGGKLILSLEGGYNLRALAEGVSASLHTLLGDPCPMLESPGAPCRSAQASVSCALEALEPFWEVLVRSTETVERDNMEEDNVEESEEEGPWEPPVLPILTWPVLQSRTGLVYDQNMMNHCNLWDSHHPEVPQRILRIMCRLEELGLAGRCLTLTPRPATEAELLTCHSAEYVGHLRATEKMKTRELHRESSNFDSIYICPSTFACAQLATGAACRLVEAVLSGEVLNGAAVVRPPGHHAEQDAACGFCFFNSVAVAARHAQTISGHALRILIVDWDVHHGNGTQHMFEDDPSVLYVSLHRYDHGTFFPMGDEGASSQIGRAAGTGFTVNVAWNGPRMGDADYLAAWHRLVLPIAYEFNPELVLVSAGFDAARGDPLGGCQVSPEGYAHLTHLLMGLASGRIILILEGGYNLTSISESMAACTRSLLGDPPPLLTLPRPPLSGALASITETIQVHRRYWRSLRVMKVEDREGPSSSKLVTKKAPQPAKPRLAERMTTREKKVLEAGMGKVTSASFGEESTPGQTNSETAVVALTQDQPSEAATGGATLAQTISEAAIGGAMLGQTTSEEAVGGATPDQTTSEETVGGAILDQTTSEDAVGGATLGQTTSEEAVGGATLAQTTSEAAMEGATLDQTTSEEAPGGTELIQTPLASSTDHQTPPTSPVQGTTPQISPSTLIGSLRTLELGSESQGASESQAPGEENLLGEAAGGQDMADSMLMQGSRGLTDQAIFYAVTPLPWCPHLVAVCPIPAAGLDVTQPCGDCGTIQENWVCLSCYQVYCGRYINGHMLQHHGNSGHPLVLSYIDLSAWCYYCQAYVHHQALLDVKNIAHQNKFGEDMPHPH

[6] = target: T2, Polyamine deacetylase HDAC10 (Homo sapiens, UniProt Q969S8); assay: Inhibition of human HDAC10 using fluorogenic tetrapeptide RHKKAc as substrate
T2 sequence (Q969S8 whole entry): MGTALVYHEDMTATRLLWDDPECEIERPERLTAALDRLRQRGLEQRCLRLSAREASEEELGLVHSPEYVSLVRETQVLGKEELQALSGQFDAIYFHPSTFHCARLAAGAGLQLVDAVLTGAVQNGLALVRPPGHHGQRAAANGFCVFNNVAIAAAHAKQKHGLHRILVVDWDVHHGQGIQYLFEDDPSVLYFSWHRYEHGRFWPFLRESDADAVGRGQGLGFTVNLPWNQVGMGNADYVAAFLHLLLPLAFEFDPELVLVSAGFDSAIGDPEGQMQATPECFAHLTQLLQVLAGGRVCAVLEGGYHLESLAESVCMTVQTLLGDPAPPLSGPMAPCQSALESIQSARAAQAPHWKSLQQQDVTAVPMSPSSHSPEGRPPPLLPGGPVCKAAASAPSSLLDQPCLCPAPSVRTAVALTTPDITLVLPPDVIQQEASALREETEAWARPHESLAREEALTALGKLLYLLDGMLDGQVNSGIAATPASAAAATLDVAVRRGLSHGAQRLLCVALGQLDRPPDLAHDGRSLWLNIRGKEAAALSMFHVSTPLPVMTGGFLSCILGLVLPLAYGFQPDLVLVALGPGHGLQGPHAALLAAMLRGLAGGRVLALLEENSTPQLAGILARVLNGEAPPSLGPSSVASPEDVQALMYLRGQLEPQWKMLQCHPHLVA

[7] = target: Histone deacetylase 3 (Homo sapiens, UniProt O15379)
Chain of Histone deacetylase 3 (O15379 whole entry): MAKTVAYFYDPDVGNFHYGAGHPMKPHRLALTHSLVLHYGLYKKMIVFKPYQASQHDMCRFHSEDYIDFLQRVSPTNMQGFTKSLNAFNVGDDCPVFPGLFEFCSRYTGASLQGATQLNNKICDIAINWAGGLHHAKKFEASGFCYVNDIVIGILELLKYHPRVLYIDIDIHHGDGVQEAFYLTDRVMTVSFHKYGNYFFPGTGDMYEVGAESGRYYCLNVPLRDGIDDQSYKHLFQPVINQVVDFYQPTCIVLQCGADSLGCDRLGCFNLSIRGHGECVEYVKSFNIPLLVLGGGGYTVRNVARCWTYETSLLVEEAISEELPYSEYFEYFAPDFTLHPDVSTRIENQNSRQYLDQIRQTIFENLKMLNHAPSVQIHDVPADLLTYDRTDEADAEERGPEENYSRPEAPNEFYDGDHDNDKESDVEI

[8] = target: Histone deacetylase 1 (Homo sapiens, UniProt Q13547); assay: Inhibition of human HDAC1 using fluorogenic tetrapeptide RHKKAc as substrate
Chain of Histone deacetylase 1 (Q13547 whole entry): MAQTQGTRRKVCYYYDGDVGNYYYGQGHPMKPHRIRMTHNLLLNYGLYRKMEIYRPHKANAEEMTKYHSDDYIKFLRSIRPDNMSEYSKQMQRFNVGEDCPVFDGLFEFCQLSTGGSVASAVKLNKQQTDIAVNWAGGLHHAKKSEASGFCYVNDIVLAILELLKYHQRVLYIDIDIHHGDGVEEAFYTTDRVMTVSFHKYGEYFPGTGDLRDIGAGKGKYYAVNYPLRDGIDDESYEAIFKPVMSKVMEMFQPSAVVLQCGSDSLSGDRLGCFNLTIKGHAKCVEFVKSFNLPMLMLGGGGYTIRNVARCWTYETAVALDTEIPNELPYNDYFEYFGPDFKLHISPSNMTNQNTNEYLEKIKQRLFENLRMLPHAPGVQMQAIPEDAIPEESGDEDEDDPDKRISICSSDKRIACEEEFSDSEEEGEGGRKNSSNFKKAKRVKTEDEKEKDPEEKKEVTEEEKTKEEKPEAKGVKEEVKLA

[9] = target: Histone deacetylase 9 (Homo sapiens, UniProt Q9UKV0); assay: Inhibition of human HDAC9 using fluorogenic tetrapeptide RHKKAc as substrate
Chain of Histone deacetylase 9 (Q9UKV0 whole entry): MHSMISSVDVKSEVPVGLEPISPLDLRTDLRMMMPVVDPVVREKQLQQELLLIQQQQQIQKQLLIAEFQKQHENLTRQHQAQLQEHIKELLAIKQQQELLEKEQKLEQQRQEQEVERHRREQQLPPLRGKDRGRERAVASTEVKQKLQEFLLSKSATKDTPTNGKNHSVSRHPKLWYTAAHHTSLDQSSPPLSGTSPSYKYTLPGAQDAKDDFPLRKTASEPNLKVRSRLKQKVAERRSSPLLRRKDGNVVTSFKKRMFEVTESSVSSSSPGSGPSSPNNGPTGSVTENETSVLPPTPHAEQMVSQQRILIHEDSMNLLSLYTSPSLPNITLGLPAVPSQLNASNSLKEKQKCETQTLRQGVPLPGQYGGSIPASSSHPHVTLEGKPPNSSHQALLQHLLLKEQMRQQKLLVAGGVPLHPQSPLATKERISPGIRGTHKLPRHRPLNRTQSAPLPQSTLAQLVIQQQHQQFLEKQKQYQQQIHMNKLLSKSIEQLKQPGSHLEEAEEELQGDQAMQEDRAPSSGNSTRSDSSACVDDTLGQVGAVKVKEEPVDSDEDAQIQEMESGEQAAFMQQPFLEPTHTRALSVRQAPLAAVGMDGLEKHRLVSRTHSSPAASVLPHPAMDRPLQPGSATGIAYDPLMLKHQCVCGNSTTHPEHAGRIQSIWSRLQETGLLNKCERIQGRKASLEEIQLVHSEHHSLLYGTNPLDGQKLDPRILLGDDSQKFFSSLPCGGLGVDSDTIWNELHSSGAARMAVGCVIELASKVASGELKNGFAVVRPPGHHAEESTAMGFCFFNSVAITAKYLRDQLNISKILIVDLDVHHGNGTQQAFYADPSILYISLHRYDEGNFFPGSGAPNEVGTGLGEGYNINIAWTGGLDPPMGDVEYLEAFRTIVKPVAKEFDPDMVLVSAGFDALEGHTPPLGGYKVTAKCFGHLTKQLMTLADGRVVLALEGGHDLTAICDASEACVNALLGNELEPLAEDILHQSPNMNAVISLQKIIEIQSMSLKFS

[10] = target: T3, Histone deacetylase 11 (Homo sapiens, UniProt Q96DB2); assay: Inhibition of human HDAC11 using fluorogenic tetrapeptide RHKKAc as substrate
T3 sequence (Q96DB2 whole entry): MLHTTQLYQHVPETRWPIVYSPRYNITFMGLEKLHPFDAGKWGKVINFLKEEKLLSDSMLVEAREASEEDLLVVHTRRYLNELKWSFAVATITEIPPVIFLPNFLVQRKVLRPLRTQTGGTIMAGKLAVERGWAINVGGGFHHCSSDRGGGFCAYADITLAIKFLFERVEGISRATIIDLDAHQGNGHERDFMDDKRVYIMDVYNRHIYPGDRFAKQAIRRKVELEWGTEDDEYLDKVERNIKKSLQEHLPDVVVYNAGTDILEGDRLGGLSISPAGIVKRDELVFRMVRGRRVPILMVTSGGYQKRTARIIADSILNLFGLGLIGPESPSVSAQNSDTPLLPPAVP

[11] = target: T4, Histone deacetylase 8 (Homo sapiens, UniProt Q9BY41); assay: Inhibition of human HDAC8 using fluorogenic tetrapeptide RHKKAc as substrate
T4 sequence (Q9BY41 whole entry): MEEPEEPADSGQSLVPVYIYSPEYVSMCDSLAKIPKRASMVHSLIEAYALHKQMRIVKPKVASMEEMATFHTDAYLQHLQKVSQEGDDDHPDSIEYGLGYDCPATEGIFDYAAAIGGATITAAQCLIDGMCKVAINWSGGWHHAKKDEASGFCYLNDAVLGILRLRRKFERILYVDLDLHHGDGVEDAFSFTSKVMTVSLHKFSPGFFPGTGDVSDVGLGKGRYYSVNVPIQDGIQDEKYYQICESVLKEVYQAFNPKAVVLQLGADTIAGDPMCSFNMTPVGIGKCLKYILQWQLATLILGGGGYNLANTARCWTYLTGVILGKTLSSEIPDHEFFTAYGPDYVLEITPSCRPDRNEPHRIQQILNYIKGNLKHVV

[12] = target: Histone deacetylase 4 (Homo sapiens, UniProt P56524); assay: Inhibition of human HDAC4 using fluorogenic tetrapeptide RHKKAc as substrate
Chain of Histone deacetylase 4 (P56524 whole entry): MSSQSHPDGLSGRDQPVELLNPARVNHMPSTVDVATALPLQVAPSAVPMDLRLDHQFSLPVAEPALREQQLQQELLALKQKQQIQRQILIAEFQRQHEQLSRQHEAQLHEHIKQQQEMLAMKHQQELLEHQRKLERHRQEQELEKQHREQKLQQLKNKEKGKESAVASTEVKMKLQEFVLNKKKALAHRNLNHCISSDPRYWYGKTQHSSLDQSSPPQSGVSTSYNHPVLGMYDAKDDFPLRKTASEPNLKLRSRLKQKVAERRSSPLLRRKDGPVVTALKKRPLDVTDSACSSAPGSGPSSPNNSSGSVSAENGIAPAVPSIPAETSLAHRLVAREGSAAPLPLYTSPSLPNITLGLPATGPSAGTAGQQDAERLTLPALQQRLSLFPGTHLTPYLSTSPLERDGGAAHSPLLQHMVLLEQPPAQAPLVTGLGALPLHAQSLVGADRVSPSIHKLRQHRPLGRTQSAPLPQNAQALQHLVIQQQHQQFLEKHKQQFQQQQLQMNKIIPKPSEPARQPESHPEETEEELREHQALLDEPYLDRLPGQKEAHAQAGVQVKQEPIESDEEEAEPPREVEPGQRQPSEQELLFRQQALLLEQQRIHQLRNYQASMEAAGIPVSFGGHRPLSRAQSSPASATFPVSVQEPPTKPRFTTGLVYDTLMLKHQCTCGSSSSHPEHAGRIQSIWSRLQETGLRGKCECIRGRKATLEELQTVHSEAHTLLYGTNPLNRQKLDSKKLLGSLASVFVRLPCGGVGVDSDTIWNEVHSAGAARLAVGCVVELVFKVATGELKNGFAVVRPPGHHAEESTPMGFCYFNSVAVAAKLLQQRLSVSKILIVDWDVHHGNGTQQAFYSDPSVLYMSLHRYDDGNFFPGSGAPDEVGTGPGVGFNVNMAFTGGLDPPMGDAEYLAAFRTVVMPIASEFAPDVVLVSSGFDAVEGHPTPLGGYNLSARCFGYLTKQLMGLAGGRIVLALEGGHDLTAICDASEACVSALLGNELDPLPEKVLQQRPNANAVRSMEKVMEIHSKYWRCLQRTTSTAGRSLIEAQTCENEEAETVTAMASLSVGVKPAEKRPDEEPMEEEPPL

[13] = target: Histone deacetylase 5 (Homo sapiens, UniProt Q9UQL6); assay: Inhibition of human HDAC5 using fluorogenic tetrapeptide RHKKAc as substrate
Chain of Histone deacetylase 5 (Q9UQL6 whole entry): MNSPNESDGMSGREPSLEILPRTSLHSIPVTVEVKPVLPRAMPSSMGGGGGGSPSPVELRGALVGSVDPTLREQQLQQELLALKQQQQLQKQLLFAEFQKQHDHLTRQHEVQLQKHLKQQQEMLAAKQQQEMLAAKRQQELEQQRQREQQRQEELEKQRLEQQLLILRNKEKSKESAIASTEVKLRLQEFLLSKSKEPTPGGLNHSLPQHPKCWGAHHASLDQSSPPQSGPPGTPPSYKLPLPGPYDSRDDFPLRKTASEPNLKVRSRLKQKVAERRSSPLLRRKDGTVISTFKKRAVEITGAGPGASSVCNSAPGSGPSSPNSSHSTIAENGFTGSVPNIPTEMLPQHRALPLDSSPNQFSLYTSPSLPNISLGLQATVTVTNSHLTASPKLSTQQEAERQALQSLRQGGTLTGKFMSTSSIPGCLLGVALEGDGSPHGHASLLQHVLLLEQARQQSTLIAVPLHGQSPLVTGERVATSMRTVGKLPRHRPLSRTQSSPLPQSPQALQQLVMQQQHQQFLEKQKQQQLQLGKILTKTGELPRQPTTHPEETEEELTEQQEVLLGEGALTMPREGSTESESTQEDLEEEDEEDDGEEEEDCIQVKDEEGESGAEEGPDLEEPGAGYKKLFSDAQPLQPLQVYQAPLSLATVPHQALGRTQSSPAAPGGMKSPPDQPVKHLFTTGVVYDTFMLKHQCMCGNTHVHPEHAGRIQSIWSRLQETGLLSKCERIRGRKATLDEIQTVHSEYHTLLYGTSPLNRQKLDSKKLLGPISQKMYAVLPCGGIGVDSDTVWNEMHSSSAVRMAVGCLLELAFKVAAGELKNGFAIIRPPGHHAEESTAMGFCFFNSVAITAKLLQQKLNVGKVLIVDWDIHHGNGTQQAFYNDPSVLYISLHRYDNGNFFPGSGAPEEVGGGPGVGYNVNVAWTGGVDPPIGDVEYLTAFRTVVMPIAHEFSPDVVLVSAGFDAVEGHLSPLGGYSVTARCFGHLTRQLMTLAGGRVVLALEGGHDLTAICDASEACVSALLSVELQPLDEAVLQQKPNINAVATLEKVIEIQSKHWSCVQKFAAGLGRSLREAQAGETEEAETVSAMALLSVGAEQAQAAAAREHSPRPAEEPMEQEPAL

[14] = tested on: IGROV-1; assay: Induction of apoptosis in human IGROV1 cells at IC80 after 72 hrs by TUNEL and flow cytometry analysis (reference value: 4%); assay type: functional
[15] = target: T5, Protein deacetylase HDAC6 (Homo sapiens) (UniProt Q9UBN7); assay: Inhibition of HDAC6 in human IGROV1 cells assessed as increase in tubulin acetylation at IC80 after 4 to 24 hrs by Western blot analysis; assay type: cell-based; settings: IGROV-1
T5 sequence (whole entry): T1 sequence (Q9UBN7 whole entry)
In short: (§2)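 Cells treated with various concentrations of HDAC inhibitors, collected, lysed and analysed by Western blotting.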

[16] = tested on: Mus musculus; assay: Toxicity in athymic nude Swiss mouse xenografted with human HCT116 cells at 50 mg/kg, po administered once-daily for 5 days a week for 5 weeks starting 3 days post tumor implantation; assay type: organism-based, HCT-116; parameters: dose 50 mg/kg, route oral; settings: in vivo
In short: (§3)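 Female athymic Swiss nude mice given 10⁷ exponentially growing HCT116 cells s.c. in the right flank; tumor lines maintained by serial s.c. fragment passage. Dosing began 3 days after implantation: 50 mg/kg orally, once daily 4–5 days/week for 5 weeks (24 doses total). Compound dissolved in DMSO, diluted in PBS with 5% Cremophor to 10% DMSO final.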

[17] = tested on: IGROV-1; assay: Cell cycle arrest in human IGROV1 cells assessed as accumulation at S phase at IC80 after 24 hrs by propidium iodide staining-based flow cytometry (reference value: 36.81%); assay type: functional
In short: (§4)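 Cell-cycle distribution in IGROV-1 cells read by flow cytometry of propidium iodide–stained cells.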

[18] = tested on: IGROV-1; assay: Cell cycle arrest in human IGROV1 cells assessed as accumulation at G1 phase at IC80 after 24 hrs by propidium iodide staining-based flow cytometry (reference value: 49.98%); assay type: functional
In short: as §4

[19] = tested on: HCT-116; assay: Anticancer activity against human HCT116 cells xenografted in athymic nude Swiss mouse assessed as tumor growth inhibition at 50 mg/kg, po administered once-daily for 5 days a week for 5 weeks starting 3 days post tumor implantation; assay type: functional; settings: read-out: TGI
In short: as §3

[20] = tested on: IGROV-1; assay: Induction of DNA damage in human IGROV1 cells assessed as p53 phosphorylation at Ser15 at 1 to 2 uM after 4 to 48 hrs by Western blot analysis; assay type: functional, cell-based
In short: as §2

[21] = Cell cycle arrest in human IGROV1 cells assessed as accumulation at G2/M phase at IC80 after 24 hrs by propidium iodide staining-based flow cytometry (reference value: 13.21%); assay type: functional; settings: IGROV-1
In short: as §4

[22] = target: Histone deacetylase 2 (Homo sapiens, UniProt Q92769); assay type: cell-based, HeLa
Chain of Histone deacetylase 2 (Q92769 whole entry): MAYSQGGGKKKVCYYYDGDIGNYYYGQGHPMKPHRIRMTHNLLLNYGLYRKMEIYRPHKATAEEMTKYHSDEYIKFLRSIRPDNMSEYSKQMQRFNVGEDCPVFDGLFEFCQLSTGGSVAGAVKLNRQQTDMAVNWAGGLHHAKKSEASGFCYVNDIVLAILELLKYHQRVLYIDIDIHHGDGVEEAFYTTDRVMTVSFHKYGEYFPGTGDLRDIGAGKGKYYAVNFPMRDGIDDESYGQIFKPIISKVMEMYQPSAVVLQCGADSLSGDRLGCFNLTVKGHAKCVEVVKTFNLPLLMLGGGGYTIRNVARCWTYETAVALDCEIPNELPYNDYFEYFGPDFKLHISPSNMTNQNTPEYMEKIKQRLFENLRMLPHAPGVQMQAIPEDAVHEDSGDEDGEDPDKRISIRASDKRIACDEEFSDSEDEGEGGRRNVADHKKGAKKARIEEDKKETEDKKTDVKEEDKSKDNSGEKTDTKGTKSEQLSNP

SMILES: O=C(/C=C/c1ccc(-c2ccc(O)c(C34CC5CC(CC(C5)C3)C4)c2)c(Cl)c1)NO
- IC50 [1]: 5.4 µM
- IC50 [2]: 5.4 µM
- IC50 [3]: 1.34 µM
- IC50 [4]: 1.6 µM

SMILES: O=C(/C=C/c1ccc(-c2ccc(O)cc2)cc1)NO
- IC50 [5]: 0.0418 µM
- IC50 [6]: 11 µM
- IC50 [7]: 4.57 µM
- IC50 [8]: 5.51 µM
- IC50 [9]: 8.92 µM
- IC50 [10]: 5.01 µM
- IC50 [11]: 0.162 µM
- IC50 [12]: 17.1 µM
- IC50 [13]: 11.2 µM

SMILES: COc1ccc(-c2ccc3cc(C(=O)NO)ccc3c2)cc1C12CC3CC(CC(C3)C1)C2
- IC50 [1]: 1.3 µM
- IC50 [2]: 1.4 µM
- IC50 [3]: 1.5 µM
- IC50 [4]: 4.16 µM

SMILES: O=C(NO)c1ccc2cc(-c3ccc(O)c(C45CC6CC(CC(C6)C4)C5)c3)ccc2c1
- IC50 [1]: 1 µM
- IC50 [2]: 0.7 µM
- IC50 [3]: 0.65 µM
- IC50 [4]: 1.1 µM

SMILES: O=C(CCCCCCC(=O)Nc1ccccc1)NO [VORINOSTAT]
- Activity [14]: 37%

SMILES: COc1ccc(-c2ccc(/C=C/C(=O)NO)cc2)cc1C12CC3CC(CC(C3)C1)C2
- Activity [15]: inactive
- Activity [16]: Non-toxic
- Activity [17]: 18.14%
- IC50 [1]: 1.42 µM
- Activity [18]: 78.46%
- inhibition in vivo at 50 mg/kg [19]: 60%
- IC50 [2]: 1.3 µM
- IC50 [10]: 77 µM
- Activity [14]: 42%
- Activity [20]: Active
- IC50 [3]: 0.96 µM
- Activity [21]: 3.39%
- IC50 [22]: 2.3 µM
- IC50 [4]: 1.8 µM

SMILES: COc1ccc(-c2ccc(/C=C/C(=O)NO)cc2)cc1
- Activity [17]: 55.84%
- IC50 [5]: 0.0368 µM
- IC50 [6]: 91 µM
- Activity [18]: 42.05%
- IC50 [7]: 84.5 µM
- IC50 [8]: 8.55 µM
- IC50 [9]: 39.3 µM
- IC50 [10]: 73 µM
- Activity [14]: 90%
- IC50 [11]: 0.0698 µM
- IC50 [12]: 99.4 µM
- IC50 [13]: 29.6 µM
- Activity [21]: 2.11%

SMILES: O=C(/C=C/c1ccc(-c2cc3c(c(C45CC6CC(CC(C6)C4)C5)c2)OCCO3)cc1)NO
- IC50 [1]: 1 µM
- IC50 [2]: 2.55 µM
- IC50 [3]: 1.2 µM
- IC50 [4]: 0.8 µM

SMILES: O=C(/C=C/c1ccc(-c2cccc(C34CC5CC(CC(C5)C3)C4)c2)cc1)NO
- IC50 [1]: > 10 µM
- IC50 [2]: 10.3 µM
- IC50 [3]: 1.23 µM
- IC50 [22]: > 10 µM
- IC50 [4]: 5.7 µM

SMILES: O=C(/C=C/c1ccc(-c2ccccc2)cc1)NO
- IC50 [4]: 4.3 µM

SMILES: O=C(/C=C/c1ccc(-c2ccc(O)c(C34CC5CC(CC(C5)C3)C4)c2)cc1)NO
- IC50 [1]: 0.83 µM
- IC50 [5]: 2.8 µM
- IC50 [6]: > 100 µM
- IC50 [2]: 0.58 µM
- IC50 [7]: 55.6 µM
- IC50 [8]: > 100 µM
- IC50 [9]: 41.4 µM
- IC50 [10]: 57.2 µM
- IC50 [11]: 6.96 µM
- IC50 [12]: 61.4 µM
- IC50 [3]: 1.1 µM
- IC50 [13]: 78.4 µM
- IC50 [22]: 2.64 µM
- IC50 [4]: 1.3 µM
